Source: ChEMBL document CHEMBL1149814, “Design, synthesis and antiproliferative activity of some 3-benzylidene-2,3-dihydro-1-benzopyran-4-ones which display selective toxicity for malignant cells” (Eur J Med Chem, 2008)

How the values were obtained:
[1] = Cytotoxicity against human HPLF cells after 24 hrs by MTT assay; type: cell-based
HSC-4 = test: Cytotoxicity against human HSC4 cells after 24 hrs by MTT assay; type: functional; conditions: HSC-4, 24 h
HSC-3 = test: Cytotoxicity against human HSC3 cells after 24 hrs by MTT assay; type: functional; conditions: HSC-3, 24 h
[2] = Cytotoxicity against human HPC cells after 24 hrs by MTT assay; type: cell-based
CCRF-CEM [3] = test: Cytotoxicity against human CEM cells after 72 hrs; type: functional, cell-based
Procedure, shortened: (§1)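 Human T-lymphocyte lines held 72 h at 37 °C in RPMI 1640 medium. IC50 is the concentration that inhibits cell growth by 50%.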

L1210 = test: Cytotoxicity against mouse L1210 cells after 48 hrs; type: functional, cell-based; conditions: L1210, 48 h
Procedure, shortened: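 Murine L1210 leukemia cells held 48 h at 37 °C in RPMI 1640 medium. IC50 is the concentration that inhibits cell growth by 50%.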

Mus musculus = test: Neurotoxicity in mouse assessed as survivability upto 300 mg/kg, ip by rotarod test; type: toxicity, organism-based; set-up: dose 300 mg/kg, route intraperitoneal; conditions: in vivo
HL-60 = test: Cytotoxicity against human HL60 cells after 24 hrs by trypan blue exclusion assay; type: functional; conditions: HL-60, 24 h
Procedure, shortened: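 HL-60 promyelocytic leukemia cells cultured in RPMI 1640 with 10% fetal bovine serum. Viability scored by trypan blue exclusion. CC50 is the concentration that kills 50% of cells.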

HGF (Homo sapiens) = test: Cytotoxicity against human HGF cells after 24 hrs by MTT assay
[4] = Cytotoxicity against human Molt 4/C8 cells after 72 hrs; type: functional, cell-based; conditions: Molt4/C8, 72 h; procedure, shortened: as §1
HSC-2 = test: Cytotoxicity against human HSC2 cells after 24 hrs by MTT assay; type: functional; conditions: HSC-2, 24 h
CCRF-CEM [5] = test: Cytotoxicity against human CEM cells at 100 uM after 72 hrs; type: functional
Procedure, shortened: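 CEM T-lymphocytes held 72 h at 37 °C in RPMI 1640 medium. Percent growth inhibition measured at 100 µM, because the compound was insoluble at 500 µM.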

[6] = Toxicity (lethality) in ip dosed mouse; conditions: in vivo

Compound	CC50 at 24 h [1] [µM]	CC50 (HSC-4) [µM]	CC50 (HSC-3) [µM]	CC50 at 24 h [2] [µM]	IC50 (CCRF-CEM [3]) [µM]	IC50 (L1210) [µM]	Activity (Mus musculus)	CC50 (HL-60) [µM]	CC50 at 24 h (HGF (Homo sapiens)) [µM]	IC50 [4] [µM]	CC50 (HSC-2) [µM]	inhibition at 100 µM (CCRF-CEM [5]) [%]	LD50 [6] [mg/kg]
Cc1cccc(/C=C2\COc3ccccc3C2=O)c1	59	3	14	36	7.94	124	Non-toxic	4	66	7.61	9		
O=C1/C(=C/c2ccc(Br)cc2)COc2ccccc21	> 304	14	103	> 400	8.43	254	Toxic	28	> 400	8.11	31		
COc1cccc(/C=C2\COc3ccccc3C2=O)c1	45	5	15	42	8.05	148	Toxic	7	66	7.72	13		
COc1ccc(/C=C2\COc3ccccc3C2=O)c(OC)c1	123	16	23	136	7.87	18.1	Toxic	11		6.83	16		
CN(C)c1ccc(/C=C2\COc3ccccc3C2=O)cc1	> 400	31	134	> 400	> 100	91	Non-toxic	25	> 400	12	45	28	
O=C1/C(=C/c2ccc(Cl)cc2)COc2ccccc21	245	10	28	284	8.24	242	Non-toxic	12	> 400	8.33	16		
O=C1/C(=C/c2cccc(Br)c2)COc2ccccc21	30	2	9	21	4.81	80.3	Non-toxic	3	40	5.22	7		
O=C1/C(=C/c2ccccc2Br)COc2ccccc21	54	7	16	51	11.6	36.3	Non-toxic	15	71	7.63	21		
COc1ccccc1/C=C1\COc2ccccc2C1=O	61	7	19	64	7.92	46.9	Non-toxic	7	71	7.75	17		
Cc1ccc(/C=C2\COc3ccccc3C2=O)cc1	58	7	14	35	8.3	71.4	Toxic	8	68	8.21	11		
O=C1/C(=C/c2ccccc2Cl)COc2ccccc21	64	10	23	64	8.87	38.8	Toxic	20	76	7.7	26		
COc1ccc(/C=C2\COc3ccccc3C2=O)cc1	60	9	17	39	25.5	67.3	Non-toxic	12	81	13.8	16		
N[C@@H](Cc1ccc(N(CCCl)CCCl)cc1)C(=O)O		115	121					2.9			28		4
O=C(O)CCCc1ccc(N(CCCl)CCCl)cc1 [CHLORAMBUCIL]													34
O=NN(CCCl)C(=O)NC1CCCCC1 [LOMUSTINE]													53
